High-throughput results deposited in PubChem by several laboratories.
An excerpt weighted towards active compounds, which were near 1.7% of everything screened.
Rpn11 block = Rpn11 (PSMD14) deubiquitinase inhibitors, primary screen, biochemical, fluorescence polarization, uHTS; human 26S proteasome, Ub4-pepOG fluorescence polarization; 20S core pre-blocked with epoxomicin; AID 588493, 2011; inhibition, % at 20 µM; 360,000 compounds, 0.59% hits;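 active = inhibition at 20 µM, scaled to each plate's controls, above about 33%, limit read from the data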
IDE act = human IDE activators in live cells, primary screen, fluorescence polarization, HEK cells, FAbeta-B substrate. Insulin-degrading enzyme (Homo sapiens), P14735. FAbeta-B cleavage; 0% vehicle, 100% cell-free pure enzyme wells. activation, % at 5.96 µM. 340,000 compounds, 0.073% hits. AID 493087, 2011;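 active = activation above the mean of all tested compounds plus 3 SD, set per screening campaign, cut at about 17% in these data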
IDE cell inh = human IDE inhibitors in live cells, primary screen, fluorescence polarization, HEK cells, FAbetaB substrate. Insulin-degrading enzyme (Homo sapiens), P14735. FAbetaB cleavage. inhibition, % at 5.59 µM. 320,000 compounds, 0.41% hits;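 active = percent inhibition above the average of all tested compounds plus 3 SD, set per screening campaign, cut at about 16% in these data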;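 note: IDE supplied by intact live HEK cells; FP after avidin binding of uncleaved biotin substrate so inhibition keeps polarization high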
TPT1 inh = Candida albicans TPT1 enzyme inhibitors, primary screen, biochemical, fluorescence polarization | tRNA 2'-phosphotransferase TPT1 (Candida albicans SC5314) | recombinant caTPT1, FP RNA substrate dephosphorylation | inhibition, % at 5 µM | 300,000 compounds, 0.81% hits | AID 1962, 2009;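 active = inhibition above the mean of all tested compounds plus 3 SD, set per screening campaign, cut at about 24% in these data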
CSN inh = inhibitors of CSN-mediated cullin deneddylation, primary screen, biochemical, fluorescence polarization, uHTS; 360,000 compounds, 0.38% hits; AID 651999, 2013; COP9 signalosome complex subunit 5 (Homo sapiens), Q92905; inhibition, % at 12.5 µM; Purified CSN, SCF-Nedd8-OG deneddylation;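 active = pattern-corrected inhibition above about 35%, with an unprinted fluorescence ratio check between 0.5 and 1.5, limit read from the data, passing the limit was not always enough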
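Material: purified human Csn5 enzyme expressed in HEK293T cells / Medium: Tris buffer pH 7.5, NaCl, DTT, Tween-20, trehalose, ovalbumin / Compound dosing: 12.5 µM single point / Schedule: 90 min incubation of compound, enzyme and substrate at room temperature / Signal: fluorescence polarization of the substrate / Control set: no-enzyme wells high, enzyme-with-substrate wells low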
HNF4A DNA FP = change in binding of human HNF4A to DNA, primary screen, biochemical, fluorescence polarization, FITC-DNA; 1 h; activity change, % at 10 µM; Hepatocyte nuclear factor 4-alpha (Homo sapiens), P41235; 360,000 compounds, 0.3% hits; in the data active = activity change above about 30%, passing the limit was not always enough
Rpn11 confirm = Rpn11 (PSMD14) deubiquitinase inhibitors, confirmation, biochemical, fluorescence polarization, single concentration; shares compounds with Rpn11 block; purified human 26S proteasome, Ub4-pepOG fluorescence polarization; proteasome pretreated with epoxomicin; inhibition, % at 20 µM; 1,900 compounds, 29% hits; AID 602318, 2012
MMP-2 counter-1 = MMP-2 enzyme inhibition, confirmation, counter-screen for RPN11 inhibitor project, biochemical, fluorescence, single concentration. shares compounds with Rpn11 block. recombinant MMP-2, FRET peptide cleavage fluorescence. inhibition, % at 20 µM. 1,900 compounds, 4% hits;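 note: human MMP-2 activated beforehand with APMA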
Thrombin FP = bovine thrombin protease inhibition, confirmation, counter-screen for Rpn11 inhibitor project, biochemical, fluorescence polarization, single concentration. inhibition, % at 20 µM. shares compounds with Rpn11 block. 1,900 compounds, 13% hits. AID 602333, 2012. bovine thrombin cleavage of Ub4-pepOG;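 active = mean inhibition at least 40% at 20 µM, or signal 3 deviations below plate average, so some actives read negative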
CSN5 deneddyl = Csn5 deneddylation inhibitors, confirmation, biochemical, fluorescence polarization, single concentration, SCF-Nedd8OG substrate; shares compounds with CSN inh; Csn5 deneddylation of SCF-Nedd8OG, 90 min; inhibition, % at 16.6 µM; 540 compounds, 62% hits; AID 720654, 2013; in the data active = inhibition above about 50%
MMP-2 counter-2 = MMP-2 protease inhibition counter-screen, confirmation, counter-screen for CSN deneddylation inhibitor project, biochemical, fluorescence, single concentration. recombinant MMP-2, FRET substrate fluorescence, 60 min. AID 720655, 2013. shares compounds with CSN inh. 540 compounds, 33% hits. inhibition, % at 16.6 µM;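 active = corrected plate-normalized z-score of 5 or more, or -5 or less, or inhibition of 15% or more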
Thrombin cntr = counter-screen for CSN deneddylation inhibitors: bovine thrombin inhibition; shares compounds with CSN inh; bovine thrombin cleavage of Ub4-pepOG, fluorescence polarization; inhibition, % at 16.6 µM; 540 compounds, 49% hits;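 active = inhibition at or above a set limit, with a fluorescence interference ratio between 0.5 and a set maximum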
HNF4A confirm = change in HNF4A binding to DNA, retest, confirmation, biochemical, fluorescence polarization, FITC-DNA | shares compounds with HNF4A DNA FP | 1 h | activity change, % at 12.5 µM | 210 compounds, 99% hits; call rule not given here
Large screens that a line does not name were inactive (follow-up assays come after a bar, where shown); ! = a repeat was not active. Cut-off read from the data, not from the text of the source, unless noted: active = inhibition above about 40%; inactive = the rest.

COc1cc(N(C)C)ccc1C=c1c2ccccc2n2c1cc(-c1ccccc1)[n+]2C	Rpn11 block 115, CSN inh 71 (no result: IDE cell inh, TPT1 inh) | Rpn11 confirm 98 | MMP-2 counter-1 inactive | Thrombin FP 82 | CSN5 deneddyl inactive | MMP-2 counter-2 73 | Thrombin cntr 57
C[C@@H](CN1C2=NC[C@H](C)N2C[C@H]1Cc1ccc(O)cc1)NC(=O)CCC1CCCCC1	none
COc1ccc2nc(C)cc(N/N=C/c3ccc(F)cc3)c2c1	Rpn11 block 69, CSN inh 45 | Rpn11 confirm inactive | MMP-2 counter-1 inactive | Thrombin FP inactive | CSN5 deneddyl 92 | MMP-2 counter-2 16 | Thrombin cntr inactive
O=c1c2c3c(sc2[nH]c(=S)n1Cc1ccco1)CCC3	CSN inh 45 | CSN5 deneddyl 92 | MMP-2 counter-2 34 | Thrombin cntr inactive
Cc1ccc(-c2nc(NC(=O)CSc3cc(C)c4ccccc4n3)ns2)cc1	Rpn11 block active, CSN inh 175, HNF4A DNA FP 162 | Rpn11 confirm inactive | MMP-2 counter-1 inactive | Thrombin FP inactive | HNF4A confirm 94
O=C(COC(=O)/C=C/c1ccc(C(F)(F)F)cc1)NCc1ccco1	none
O=C1c2cccc(NCCCNCCO)c2C(=O)c2cccc(NCCCNCCO)c21	Rpn11 block 42, CSN inh 94 (no result: IDE cell inh, TPT1 inh) | Rpn11 confirm inactive | MMP-2 counter-1 inactive | Thrombin FP inactive | CSN5 deneddyl inactive | MMP-2 counter-2 34 | Thrombin cntr inactive
C/C(Cn1cnc([N+](=O)[O-])n1)=N\NC(=O)c1ccc(O)cc1O	none
Cc1sc2nc3c4ccccc4c(NCc4ccco4)nn3c(=O)c2c1C	Rpn11 block 47, CSN inh 64 | Rpn11 confirm inactive | MMP-2 counter-1 inactive | Thrombin FP inactive | CSN5 deneddyl 102 | MMP-2 counter-2 inactive | Thrombin cntr inactive
O=C(O)CCNc1cc(N2CCN(C(=O)c3ccco3)CC2)c2noc3c2c1C(=O)c1ccccc1-3	none (not shown: Rpn11 block)
CC1(C)CC[C@]2(C(=O)n3ccnc3)CC[C@]3(C)[C@H](C(=O)C=C4[C@@]5(C)C=C(C#N)C(=O)C(C)(C)[C@@H]5CC[C@]43C)[C@@H]2C1	CSN inh 39 (no result: IDE cell inh, TPT1 inh) | CSN5 deneddyl 56 | MMP-2 counter-2 inactive | Thrombin cntr inactive
Nc1cccc2cc(S(=O)(=O)O)ccc12	CSN inh 37 (no result: IDE cell inh, TPT1 inh) | CSN5 deneddyl 67 | MMP-2 counter-2 inactive | Thrombin cntr inactive
O=C(NCCC(=O)N1CCN(Cc2c(F)cccc2Cl)CC1)c1ccc(Cl)cc1	none (no result: TPT1 inh)
CC1(C)Cc2c(sc3[nH]c(=S)n(Cc4ccco4)c(=O)c23)CO1	none
O=C(CCN1C(=O)/C(=C/c2ccco2)SC1=S)Nc1ccc(C(=O)O)c(O)c1	Rpn11 block 64, CSN inh 52 | Rpn11 confirm inactive | MMP-2 counter-1 inactive | Thrombin FP inactive | CSN5 deneddyl 73 | MMP-2 counter-2 inactive | Thrombin cntr inactive
CCN1CCN(Cc2ccc(NC(=O)c3ccc(C)c(NC(=O)c4c[nH]c5cc(C(F)(F)F)ccc5c4=O)c3)cc2C(F)(F)F)CC1	CSN inh 78!, HNF4A DNA FP 55 | CSN5 deneddyl 90 | MMP-2 counter-2 inactive | Thrombin cntr inactive
CCCCCCc1cc2cc(S(=O)(=O)c3ccc(F)cc3)c(=O)oc2cc1O	none
COc1ccc(Br)cc1/C=c1\sc2nc(-c3ccco3)nn2c1=O	Rpn11 block 91, CSN inh 41 | Rpn11 confirm inactive | MMP-2 counter-1 inactive | Thrombin FP inactive | CSN5 deneddyl 70 | MMP-2 counter-2 inactive | Thrombin cntr inactive
O=C(Nc1cccc(-c2cnc3ccccc3n2)c1)c1ccccc1	none
CC(C)S(=O)(=O)c1csc(NC(=O)Nc2cc(Cl)ccc2Cl)c1Cl	none
Cc1cc(/C=C2\SC(=O)N(C)C2=O)c(C)n1-c1ccc(O)cc1	none
Cc1cccc(C)c1NC(=O)/C(C#N)=C/c1ccc(-c2ccc(C(=O)O)cc2)o1	none
Cc1cc(NC(=O)CSCC(=O)Nc2ccccc2N2CCCCC2)no1	none
COCC(C)n1c(C)cc(C(=O)COC(=O)c2c(NC(C)=O)sc(C)c2C)c1C (stereo not given)	Rpn11 block 49, HNF4A DNA FP 37 | Rpn11 confirm inactive | MMP-2 counter-1 inactive | Thrombin FP inactive | HNF4A confirm 51
COc1ccc(NS(=O)(=O)c2cc([N+](=O)[O-])ccc2NN=Cc2ccccc2OCC(=O)O)cc1	none (no result: TPT1 inh)
O=C(c1ccco1)N1CCN(c2ncnc3c(-c4ccc(Cl)cc4)nsc23)CC1	none
COC(=O)c1cc2c(=O)c3ccccc3oc2nc1/C=C/N(C)C	Rpn11 block 44, CSN inh 77 (no result: IDE cell inh, TPT1 inh) | Rpn11 confirm inactive | MMP-2 counter-1 inactive | Thrombin FP inactive | CSN5 deneddyl 95 | MMP-2 counter-2 inactive | Thrombin cntr 28
CC1CCCN(C(=O)CNC(=O)c2ccco2)C1 (stereo not given)	none
O=C1C2C(C(=O)N1/N=C/c1cc([N+](=O)[O-])c(O)cc1O)C1C=CC2C12CC2 (stereo not given)	CSN inh 36 | CSN5 deneddyl inactive | MMP-2 counter-2 17 | Thrombin cntr inactive
CCCc1nnc(N2C(=O)c3cccc4cccc(c34)C2=O)s1	none
Cc1nc(S/C(=C\c2ccc(-c3ccc(C(=O)O)c(Cl)c3)o2)C(=O)O)n[nH]1	Rpn11 block 67, CSN inh 73 (no result: IDE cell inh, TPT1 inh) | Rpn11 confirm 197 | MMP-2 counter-1 inactive | Thrombin FP inactive | MMP-2 counter-2 19 | Thrombin cntr inactive
Cc1cccc(NC(=O)CCc2ccccc2)c1C	none
